The values below come from paper PMC9390995 (Science Advances, 2022).

The test system of test [1] is p-STAT5/p-STAT6 in hPBMCs. The experiment in a line: γc cytokine-stimulated STAT phosphorylation, Western blot. The settings on record: fig. S1. It counts as cell-based, human. Summed up:
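hPBMCs in RPMI 1640 with 10% FBS at 37°C, 5% CO2, plated 5×10^5 per well. Pretreated 1 h with test compound, then stimulated with IL-2, IL-4, IL-7, IL-9, IL-15 or IL-21. Lysed in RIPA buffer with protease/phosphatase inhibitors. p-STAT5/p-STAT6 by Western blot normalized to GAPDH; three independent experiments.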
On the technique in general: A western blot detects proteins with antibodies after separation by electrophoresis.

The next test relates to JAK2. The settings on record: read-out: IC50 against JAK2; cited from earlier work.
Another test concerns the target JAK1 (Homo sapiens, UniProt P23458). The settings on record: biochemical assays; cited from earlier work.

Structures are written as SMILES.

JAK1, sequence (P23458 whole entry): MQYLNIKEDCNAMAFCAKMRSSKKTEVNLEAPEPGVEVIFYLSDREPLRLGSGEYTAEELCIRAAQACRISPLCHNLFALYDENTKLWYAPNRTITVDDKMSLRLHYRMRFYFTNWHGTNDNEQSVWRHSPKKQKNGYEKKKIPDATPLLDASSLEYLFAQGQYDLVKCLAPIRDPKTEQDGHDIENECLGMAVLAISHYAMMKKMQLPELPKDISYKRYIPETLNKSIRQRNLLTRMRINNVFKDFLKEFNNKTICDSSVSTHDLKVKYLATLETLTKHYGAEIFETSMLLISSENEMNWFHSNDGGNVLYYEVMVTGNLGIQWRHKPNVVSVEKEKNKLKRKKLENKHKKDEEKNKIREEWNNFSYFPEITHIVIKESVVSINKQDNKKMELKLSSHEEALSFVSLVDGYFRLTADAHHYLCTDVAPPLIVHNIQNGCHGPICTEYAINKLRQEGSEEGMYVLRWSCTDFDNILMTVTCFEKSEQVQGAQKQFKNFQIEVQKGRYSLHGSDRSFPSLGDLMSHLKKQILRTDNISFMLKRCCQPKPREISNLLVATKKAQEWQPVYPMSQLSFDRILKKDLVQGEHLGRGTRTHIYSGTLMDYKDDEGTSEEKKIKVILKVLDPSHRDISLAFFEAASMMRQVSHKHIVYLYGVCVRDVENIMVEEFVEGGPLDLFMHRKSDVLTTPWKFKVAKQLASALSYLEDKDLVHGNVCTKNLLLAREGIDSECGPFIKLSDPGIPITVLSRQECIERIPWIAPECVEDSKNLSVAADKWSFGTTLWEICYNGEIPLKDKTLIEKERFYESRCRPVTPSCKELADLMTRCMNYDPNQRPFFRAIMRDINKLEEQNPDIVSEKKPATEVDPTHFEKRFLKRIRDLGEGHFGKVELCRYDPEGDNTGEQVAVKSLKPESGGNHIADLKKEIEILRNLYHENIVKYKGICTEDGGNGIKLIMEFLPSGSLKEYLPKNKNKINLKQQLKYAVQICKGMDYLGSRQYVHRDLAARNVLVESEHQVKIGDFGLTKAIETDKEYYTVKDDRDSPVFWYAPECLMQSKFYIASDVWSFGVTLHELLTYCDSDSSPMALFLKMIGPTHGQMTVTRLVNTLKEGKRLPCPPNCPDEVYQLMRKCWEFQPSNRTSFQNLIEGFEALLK

The term IC50 denotes the midpoint of a concentration-inhibition curve. On to `C=CC(=O)N1C[C@H](Nc2ncnc3[nH]ccc23)CC[C@@H]1C` [Ritlecitinib, 1-((2S,5R)-5-((7H-pyrrolo[2,3-d]pyrimidin-4-yl)amino)-2-methylpiperidin-1-yl)prop-2-en-1-one], for which, in test [1], the “IL-2-induced p-STAT5 levels” value is “potent inhibition”. In addition, the IC50 with JAK2 is above 10 µM.
`O=C(Nc1nc2cccc(-c3ccc(CN4CCS(=O)(=O)CC4)cc3)n2n1)C1CC1` [filgotinib]: on JAK1, the “preference for JAK1 over JAK2” value is 2.8 fold.
For the molecule `CC[C@@H]1CN(C(=O)NCC(F)(F)F)C[C@@H]1c1cnc2cnc3[nH]ccc3n12` [upadacitinib], on JAK1, the “preference for JAK1 over JAK2” value is listed as 2.4 fold.
